Measurements reported in ChEMBL document CHEMBL1133729, “Design, synthesis, and structure-activity relationships of phthalimide-phenylpiperazines: a novel series of potent and selective alpha(1)(a)-adrenergic receptor antagonists” (J Med Chem, 2000).

Key:
[1] = target: Histamine H1 receptor (Cavia porcellus) (UniProt P31389); experiment: Compound at 1 uM was tested for the inhibition of radioligand [3H]pyrilamine binding to peripheral histamine H1 receptor in guinea pig lung
[2] = target: phenylalkylamine-sensitive L-type Ca2+ channel (Rattus norvegicus, UniProt P22002+P27732+Q02485); experiment: Inhibition of [3H]nitrendipine binding to phenylalkylamine-sensitive [Ca2+] L-type channels in rat cerebral cortex at 1 uM; format: tissue-based; conditions: probe [3H]nitrendipine
[3] = target: T1, D(4) dopamine receptor (Homo sapiens) (UniProt P21917); experiment: Compound at 1 uM was tested for the inhibition of radioligand [3H]spiperone binding to recombinant human Dopamine receptor D4.7
T1 sequence (whole entry): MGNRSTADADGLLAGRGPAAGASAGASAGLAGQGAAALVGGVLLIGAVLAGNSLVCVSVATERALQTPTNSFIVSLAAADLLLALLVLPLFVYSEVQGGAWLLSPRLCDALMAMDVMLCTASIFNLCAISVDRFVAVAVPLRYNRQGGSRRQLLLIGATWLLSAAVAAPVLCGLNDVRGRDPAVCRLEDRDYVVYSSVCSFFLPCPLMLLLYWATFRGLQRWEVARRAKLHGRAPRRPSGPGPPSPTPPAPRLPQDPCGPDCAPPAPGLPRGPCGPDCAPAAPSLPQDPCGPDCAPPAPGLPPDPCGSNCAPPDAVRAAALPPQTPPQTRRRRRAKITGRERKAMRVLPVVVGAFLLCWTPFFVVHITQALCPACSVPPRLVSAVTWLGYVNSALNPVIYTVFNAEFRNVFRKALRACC
Summary of the method: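 Recombinant human D4.7 in CHO cell membranes; [3H]spiperone for 120 min at 25 °C, pH 7.4 Tris-HCl/NaCl/EDTA; haloperidol (10 μM) for nonspecific binding. Compound at 1 μM, percent inhibition determined in duplicate; filtration, scintillation counting.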

[4] = target: T2, Dihydropyridine-sensitive L-type Ca2+ channel (Rattus norvegicus, UniProt P22002+P27732+Q02485); experiment: Inhibition of [3H]nitrendipine binding to Dihydropyridine-sensitive L-type [Ca2+] channel in rat cerebral cortex at 1 uM; format: tissue-based; conditions: probe [3H]nitrendipine
Summary of the method: (§1)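 Rat cerebral cortex membranes as source of dihydropyridine-sensitive L-type Ca2+ channels; [3H]nitrendipine, 25 °C for 90 min, pH 7.4 Tris-HCl/NaCl/EDTA; 1 μM nifedipine for nonspecific binding. Percent inhibition at the single compound concentration given in each line; filtration, scintillation counting.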

[5] = species on record: Rattus norvegicus; experiment: Displacement of [3H]-idazoxan from imidazoline receptor I-2 of rat cerebral cortex; format: tissue-based; conditions: concentration not given here
Summary of the method: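 Rat cerebral cortex membranes; [3H]idazoxan at 25 °C for 30 min in 50 mM Tris-HCl, 150 mM NaCl, 5 mM EDTA, pH 7.4; nonspecific binding with 1 μM idazoxan. Filtered, washed three to four times, scintillation counted; duplicate determinations.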

[6] = species on record: Rattus norvegicus; experiment: Antagonist dissociation equilibrium constant was tested against rat aorta contraction; format: functional
Summary of the method: (§2)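 Isolated Long Evans male rat (275 ± 25 g) abdominal aortic strips (3-4 mm wide) or prostate strips (8-10 mm x 1-2 mm), 2 g resting tension, modified Krebs at 37 °C, 95% O2/5% CO2, pH 7.4, 60 min equilibration; isometric tension.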

[7] = target: T3, D(2) dopamine receptor (Homo sapiens, UniProt P14416); experiment: Binding affinity towards recombinant human Dopamine receptor D2S was determined using [3H]spiperone as radioligand
T3 sequence (P14416 whole entry): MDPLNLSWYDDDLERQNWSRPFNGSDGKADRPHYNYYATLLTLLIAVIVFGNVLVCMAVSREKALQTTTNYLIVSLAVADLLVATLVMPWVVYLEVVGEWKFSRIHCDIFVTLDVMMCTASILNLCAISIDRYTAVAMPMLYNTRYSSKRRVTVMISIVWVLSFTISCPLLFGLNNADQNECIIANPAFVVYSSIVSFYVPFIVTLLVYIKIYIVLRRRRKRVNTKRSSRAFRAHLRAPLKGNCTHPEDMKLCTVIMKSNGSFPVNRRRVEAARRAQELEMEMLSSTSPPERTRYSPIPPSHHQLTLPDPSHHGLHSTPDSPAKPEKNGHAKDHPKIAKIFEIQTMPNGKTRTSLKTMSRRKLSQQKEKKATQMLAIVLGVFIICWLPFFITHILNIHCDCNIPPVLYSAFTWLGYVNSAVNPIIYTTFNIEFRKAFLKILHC
Summary of the method: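 Recombinant human D2S in CHO cell membranes; [3H]spiperone incubated 120 min at 37 °C, buffer 50 mM Tris-HCl, 150 mM NaCl, 5 mM EDTA, pH 7.4; nonspecific with 10 μM haloperidol. Filtered, counted by scintillation. Ki via Cheng–Prusoff from fitted IC50, mean ± SEM of three experiments.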

[8] = species on record: Rattus norvegicus; experiment: Antagonist dissociation equilibrium constant was tested against rat prosta contraction; format: functional
Summary of the method: as §2

[9] = target: 5-hydroxytryptamine receptor 7 (Homo sapiens, UniProt P34969); experiment: Binding affinity towards recombinant human 5-hydroxytryptamine 7 receptor was determined using [3H]LSD as radioligand
5-hydroxytryptamine receptor 7, sequence (P34969 whole entry): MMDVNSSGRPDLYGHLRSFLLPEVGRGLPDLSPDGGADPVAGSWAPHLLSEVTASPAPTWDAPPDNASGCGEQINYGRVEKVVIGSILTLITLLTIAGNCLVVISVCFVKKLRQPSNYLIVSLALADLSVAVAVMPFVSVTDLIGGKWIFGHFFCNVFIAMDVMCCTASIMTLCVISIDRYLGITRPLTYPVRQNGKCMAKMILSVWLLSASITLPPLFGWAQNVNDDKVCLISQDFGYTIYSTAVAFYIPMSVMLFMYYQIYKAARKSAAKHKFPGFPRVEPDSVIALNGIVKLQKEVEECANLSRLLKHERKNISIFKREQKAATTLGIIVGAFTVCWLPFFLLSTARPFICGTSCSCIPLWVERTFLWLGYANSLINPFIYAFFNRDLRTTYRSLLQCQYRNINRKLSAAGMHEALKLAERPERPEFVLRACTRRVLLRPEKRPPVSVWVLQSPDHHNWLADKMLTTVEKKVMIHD
Summary of the method: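 Membranes were from CHO cells expressing recombinant human 5-HT7. [3H]LSD binding was run for 120 min at 37 °C in 50 mM Tris-HCl, 150 mM NaCl, 5 mM EDTA, pH 7.4, with nonspecific binding set by 5 μM 5-HT. Filtration and scintillation counting followed. Ki came from IC50 by Cheng–Prusoff, mean ± SEM of three experiments.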

[10] = target: T3, D(2) dopamine receptor; experiment: Binding affinity towards recombinant human Dopamine receptor D2L was determined using [3H]spiperone as radioligand
Summary of the method: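 CHO-expressed human D2L membranes; [3H]spiperone, 25 °C for 120 min, pH 7.4 Tris-HCl/NaCl/EDTA buffer; haloperidol (10 μM) for nonspecific binding. Filtration, scintillation counting. IC50 by nonlinear least squares fitting; Ki by Cheng–Prusoff; mean ± SEM, three independent experiments.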

[11] = target: D(3) dopamine receptor (Homo sapiens, UniProt P35462); experiment: Binding affinity towards recombinant human Dopamine receptor D3 was determined using [3H]spiperone as radioligand
D(3) dopamine receptor, sequence (P35462 whole entry): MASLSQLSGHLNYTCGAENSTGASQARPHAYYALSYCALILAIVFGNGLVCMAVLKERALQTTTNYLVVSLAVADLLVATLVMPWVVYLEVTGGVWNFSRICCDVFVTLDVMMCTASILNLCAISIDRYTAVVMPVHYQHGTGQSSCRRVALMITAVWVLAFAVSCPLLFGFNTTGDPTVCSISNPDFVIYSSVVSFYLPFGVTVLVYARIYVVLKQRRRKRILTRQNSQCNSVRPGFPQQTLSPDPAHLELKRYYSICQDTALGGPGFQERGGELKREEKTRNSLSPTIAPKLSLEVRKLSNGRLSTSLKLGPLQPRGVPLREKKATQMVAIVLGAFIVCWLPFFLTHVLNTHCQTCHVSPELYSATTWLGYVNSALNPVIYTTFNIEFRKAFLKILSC

[12] = target: Alpha-2B adrenergic receptor (Rattus norvegicus, UniProt P19328); experiment: Binding affinity towards rat alpha-2B adrenergic receptor was determined using [3H]yohimbine as radioligand
Alpha-2B adrenergic receptor, sequence (P19328 whole entry): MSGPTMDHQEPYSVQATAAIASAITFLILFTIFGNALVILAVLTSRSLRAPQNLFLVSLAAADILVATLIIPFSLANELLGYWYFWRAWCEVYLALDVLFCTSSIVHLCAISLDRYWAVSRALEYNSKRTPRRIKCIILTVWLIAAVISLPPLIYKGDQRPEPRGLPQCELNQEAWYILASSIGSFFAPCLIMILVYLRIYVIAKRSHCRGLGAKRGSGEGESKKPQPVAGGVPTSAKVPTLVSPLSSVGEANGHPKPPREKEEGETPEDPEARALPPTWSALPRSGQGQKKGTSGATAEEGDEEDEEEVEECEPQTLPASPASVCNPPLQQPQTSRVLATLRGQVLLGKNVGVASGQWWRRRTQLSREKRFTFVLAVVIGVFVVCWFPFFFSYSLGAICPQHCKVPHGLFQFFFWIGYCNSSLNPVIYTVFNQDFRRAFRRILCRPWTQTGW
Summary of the method: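 Membranes from rat kidney cortex; [3H]yohimbine binding at 25 °C for 30 min in 50 mM Tris-HCl, 150 mM NaCl, 5 mM EDTA, pH 7.4. Nonspecific binding defined with 10 μM phentolamine. Filtration, washes, scintillation counting. IC50 from nonlinear regression, Ki by Cheng–Prusoff, mean ± SEM of three independent experiments.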

[13] = Ratio of rat aorta KB to rat prostate KB; format: functional
Summary of the method: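 Long Evans male rats (275 ± 25 g); aortic and prostate strips at 2 g resting tension in modified Krebs, 37 °C, 95% O2/5% CO2, pH 7.4, isometric recording. Cumulative NE curves (0.001–100 μM), repeated after 5 min with one of three antagonist concentrations. KB = [B]/(CR − 1) from EC50 shifts; value is aorta KB divided by prostate KB.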

[14] = target: T2, Dihydropyridine-sensitive L-type Ca2+ channel; experiment: Inhibition of [3H]nitrendipine binding to Dihydropyridine-sensitive L-type [Ca2+] channel in rat cerebral cortex at 10 uM; format: tissue-based; conditions: probe [3H]nitrendipine
Summary of the method: as §1

[15] = target: Serotonin 1 (5-HT1) receptor (Rattus norvegicus, UniProt P28564+P30940+P19327+P28565); experiment: Binding affinity towards central 5-hydroxytryptamine 1 receptor was determined in rat cerebral cortex using [3H]5-HT as radioligand; format: tissue-based
Summary of the method: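 Rat cerebral cortex membranes incubated with [3H]5-HT for 10 min at 37 °C in 50 mM Tris-HCl, 150 mM NaCl, 5 mM EDTA, pH 7.4. Nonspecific binding defined with 10 μM 5-HT. Filtration, then liquid scintillation counting. Ki derived from IC50 by Cheng–Prusoff; mean of three independent experiments.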

Histamine H1 receptor (Cavia porcellus), sequence (P31389 whole entry): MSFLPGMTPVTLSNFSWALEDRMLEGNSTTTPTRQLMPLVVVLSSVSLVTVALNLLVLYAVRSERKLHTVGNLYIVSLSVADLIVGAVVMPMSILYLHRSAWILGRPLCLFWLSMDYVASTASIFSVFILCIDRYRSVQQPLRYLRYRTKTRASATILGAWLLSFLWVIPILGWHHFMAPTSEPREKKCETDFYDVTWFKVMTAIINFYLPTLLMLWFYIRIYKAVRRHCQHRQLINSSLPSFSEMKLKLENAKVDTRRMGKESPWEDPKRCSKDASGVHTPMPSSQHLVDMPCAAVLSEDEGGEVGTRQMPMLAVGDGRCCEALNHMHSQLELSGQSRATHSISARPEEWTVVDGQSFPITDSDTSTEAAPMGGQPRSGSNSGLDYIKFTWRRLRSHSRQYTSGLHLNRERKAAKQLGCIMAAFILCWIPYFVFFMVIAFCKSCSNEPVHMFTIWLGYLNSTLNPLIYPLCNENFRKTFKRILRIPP

CC(C)Oc1ccccc1N1CCN(CCCNC(=O)c2ccc3c(c2)C(=O)N(c2cccc(F)c2)C3=O)CC1
inhibition [1]: 75%
inhibition at 1 µM [2]: 72%
inhibition [3]: 69%
inhibition at 1 µM [4]: 76%
inhibition [5]: 66%

CCOc1ccccc1OCCN[C@H](C)Cc1ccc(OC)c(S(N)(=O)=O)c1 [TAMSULOSIN]
pKB [6]: 10.76
inhibition [1]: 7%
inhibition at 1 µM [2]: 20%
Ki [7]: 78 nM
pKB [8]: 9.33
Ki [9]: 84 nM
inhibition [3]: 21%
Ki [10]: 13 nM
Ki [11]: 0.28 nM
inhibition at 1 µM [4]: 22%
inhibition [5]: 64%
Ki [12]: 80 nM

CC(C)Oc1ccccc1N1CCN(C[C@@H](O)CNC(=O)c2ccc3c(c2)C(=O)N(c2cccc(F)c2)C3=O)CC1
pKB [6]: 6.47
inhibition [1]: 69%
inhibition at 1 µM [2]: 81%
pKB [8]: 7.81
inhibition [3]: 43%
Ratio [13]: 22.6
inhibition at 1 µM [4]: 67%

COc1ccc(N2C(=O)c3ccc(C(=O)NCCCN4CCN(c5ccccc5OC(C)C)CC4)cc3C2=O)cc1
inhibition [3]: 32%

Cc1ccc(N2C(=O)c3ccc(C(=O)NC[C@H](O)CN4CCN(c5ccccc5OC(C)C)CC4)cc3C2=O)cc1
pKB [6]: 5.9
pKB [8]: 6.78
Ratio [13]: 7.6

CC(C)Oc1ccccc1N1CCN(C[C@@H](O)CNC(=O)c2ccc3c(c2)C(=O)N(c2ccc(N(C)C)cc2)C3=O)CC1
pKB [6]: 5.84
inhibition at 1 µM [2]: 57%
Ki [7]: 25 nM
pKB [8]: 7.39
Ki [9]: 10 nM
inhibition [3]: 50%
Ki [10]: 23 nM
inhibition at 10 µM [14]: 53%
Ki [11]: 62 nM
Ratio [13]: 35.2
Ki [15]: 773 nM
Ki [12]: 169 nM

Cc1ccc(N2C(=O)c3ccc(C(=O)NCCCN4CCN(c5ccccc5OC(C)C)CC4)cc3C2=O)cc1
inhibition at 1 µM [2]: 69%
inhibition [3]: 20%
inhibition at 1 µM [4]: 53%
